In the library only some 0.62% were active in any assay of this set; here they are far more common.
PMI activator – activators of human PMI, primary screen, biochemical, fluorescence intensity, near-Km mannose 6-phosphate | purified human PMI, coupled resazurin fluorescence, 20 min; active compounds read high; 1 = vehicle control, 0 substrate-free wells | activation factor at 20 µM | AID 1214, 2008 | 0.005% of 190,000 active;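 active = activation factor of 2 or more at 20 µM, relative to plate controls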
Target sequence (P34949 whole entry, looked up): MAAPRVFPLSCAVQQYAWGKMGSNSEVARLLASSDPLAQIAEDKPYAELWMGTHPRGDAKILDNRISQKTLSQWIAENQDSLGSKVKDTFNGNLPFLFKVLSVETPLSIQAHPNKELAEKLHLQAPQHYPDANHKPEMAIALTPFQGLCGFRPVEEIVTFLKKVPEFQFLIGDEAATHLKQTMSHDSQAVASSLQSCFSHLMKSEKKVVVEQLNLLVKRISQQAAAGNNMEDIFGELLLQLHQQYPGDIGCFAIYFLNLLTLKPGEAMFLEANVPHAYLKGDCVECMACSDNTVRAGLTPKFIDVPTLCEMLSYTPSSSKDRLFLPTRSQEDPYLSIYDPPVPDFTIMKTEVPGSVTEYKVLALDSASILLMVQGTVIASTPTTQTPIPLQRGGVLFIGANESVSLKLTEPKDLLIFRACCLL
TNAP act hiacc – TNAP activators at high phosphate acceptor level, primary screen, biochemical, luminescence, uHTS | Alkaline phosphatase, tissue-nonspecific isozyme (Homo sapiens), P05186 | purified TNAP, CDP-star luminescence, 1 M DEA, 30 min; active compounds read high; 0 = EDTA background, 1 = DMSO-only activity | activation factor at 20 µM | 200,000 tested, under 10 active | AID 1136, 2008;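 active = activation factor at least 2 at 20 µM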
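Dosing: 20 µM single point. System: human TNAP. Amount: TNAP 1/800 final. Incubation: 30 min, room temperature. Read-out: TNAP activation factor scaled between EDTA and DMSO control wells. Signal: luminescence from CDP-star hydrolysis. Medium: 1 M DEA, pH 9.8, Mg2+, Zn2+. Control set: EDTA negative control, DMSO positive control.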
PMI act hi M6P – human PMI activators, high substrate, primary screen, biochemical, fluorescence intensity, near-saturating mannose 6-phosphate; Mannose-6-phosphate isomerase (Homo sapiens), P34949; coupled PMI enzyme assay, resazurin fluorescence, 20 min; active compounds read high; 1 = untreated enzyme, 0 = substrate-free blank; activation factor at 20 µM; 0.34% of 190,000 active;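 active = activation factor of 2 or more at 20 µM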
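Test system – human PMI in coupled enzyme assay · Timing – 20 min incubation at room temperature · Detection – Diaphorase-driven resazurin-to-resorufin fluorescence, excitation 544, emission 590 nm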
TNAP inh no acc – human TNAP enzyme inhibitors, primary screen, biochemical, luminescent, no phosphate acceptor, uHTS | Alkaline phosphatase, tissue-nonspecific isozyme (Homo sapiens), P05186 | purified TNAP, CDP-star luminescence, 30 min | inhibition, % at 20 µM | 0.26% of 200,000 active;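 active = tissue-nonspecific alkaline phosphatase inhibition above about 50% at 20 µM in the single-dose screen, limit read from the data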;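 note: 0% = DMSO negative control and 100% = EDTA positive control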
TNAP inh hi DEA – human TNAP enzyme inhibitors, primary screen, biochemical, luminescent, high phosphate acceptor level, uHTS | Alkaline phosphatase, tissue-nonspecific isozyme (Homo sapiens), P05186 | purified TNAP, CDP-star luminescence, 1 M DEA | inhibition, % at 20 µM | 0.03% of 200,000 active | AID 1135, 2008;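 active = over 50% inhibition of tissue-nonspecific alkaline phosphatase at 20 µM in the single-dose screen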;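 note: plate controls were DMSO wells for no effect and EDTA-quenched wells as full inhibition for full effect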
* marks the source's active call; other numbers are inactive results.

Screening CC(C)CCN(C(=O)Nc1ccc(Cl)cc1)C1CCN(C(C)C)CC1 returned PMI activator 1.1, TNAP act hiacc 1, PMI act hi M6P 1.1, TNAP inh no acc -11.6 and TNAP inh hi DEA -3.6.
O=C1N=c2ccccc2=C1c1sc(Nc2ccc(O)cc2)nc1O was read as PMI activator 1, TNAP act hiacc 0.6, PMI act hi M6P 1, TNAP inh no acc 81.6* and TNAP inh hi DEA 44.4.
`CCN(C(=O)COc1cccc2cccnc12)C1CCS(=O)(=O)C1` (configuration not stated) gave PMI activator 0.8, TNAP act hiacc 1, PMI act hi M6P 0.4, TNAP inh no acc -3.2 and TNAP inh hi DEA -3.8.
Nc1[nH]nc2nc3ccccc3cc12 was read as PMI activator 1.5, TNAP act hiacc 1, PMI act hi M6P 2.2*, TNAP inh no acc -2.5 and TNAP inh hi DEA 2.9.
For COC(=O)c1ccc(N2C(=O)C3CC=CC(C)C3C2=O)cc1 (configuration not stated) the results were PMI activator 1, TNAP act hiacc 1, PMI act hi M6P 0.9, TNAP inh no acc -0.5 and TNAP inh hi DEA 0.8.
COc1ccc2c(C)cc(=S)[nH]c2c1 was read as PMI activator 1.6, TNAP act hiacc 1, PMI act hi M6P 2.5*, TNAP inh no acc -4.7 and TNAP inh hi DEA -1.1.
For CN1c2ccccc2C(C)(C)C12CCCC(=O)N2 (configuration not stated) the results were PMI activator 1.4, TNAP act hiacc 0.9, PMI act hi M6P 2*, TNAP inh no acc 1.7 and TNAP inh hi DEA 5.4.
`O=C(N/N=C/C=C\c1ccccc1[N+](=O)[O-])c1ccccn1` gave PMI activator 0.8, TNAP act hiacc 1, PMI act hi M6P 0.9, TNAP inh no acc -72.5 and TNAP inh hi DEA 2.1.
For Cc1ccc(S(=O)(=O)NC2CCOC(C)(C)C2)cc1 (configuration not stated) the results were PMI activator 0.9, TNAP act hiacc 1, PMI act hi M6P 0.9, TNAP inh no acc -5.9 and TNAP inh hi DEA 0.1.
For O=C1c2ccccc2C(=O)N1c1n[nH]c(CCc2ccccc2)n1 the results were PMI activator 0.9, TNAP act hiacc 1, PMI act hi M6P 1, TNAP inh no acc 57.2* and TNAP inh hi DEA -0.2.
Screening CN(c1ccccc1)S(=O)(=O)c1cccc(C(=O)NCCc2ccc(O)c(O)c2)c1 returned PMI activator 0.5, TNAP act hiacc 0.9, PMI act hi M6P 0.8, TNAP inh no acc 50.7* and TNAP inh hi DEA 12.8.
Cc1ccc(-c2nn(-c3ccccc3)cc2NC(=O)CCl)cc1 was read as PMI activator 1.3, TNAP act hiacc 1, PMI act hi M6P 1.2, TNAP inh no acc 2.5 and TNAP inh hi DEA 4.8.
For O=C1CCN(C(=O)Nc2ccccc2Cl)N1 the results were PMI activator 1.4, TNAP act hiacc 1, PMI act hi M6P 2.2*, TNAP inh no acc 3.9 and TNAP inh hi DEA -4.6.
`COc1ccc(C)c2sc(NNC(=O)COc3ccccc3)nc12` gave PMI activator 1.1, TNAP act hiacc 1, PMI act hi M6P 0.9, TNAP inh no acc -122.8 and TNAP inh hi DEA -4.2.
For O=C1CN(c2nc(-c3cccs3)nc3sc4c(c23)CCCC4)CCN1 the results were PMI activator 1.5, TNAP act hiacc 1, PMI act hi M6P 2.2*, TNAP inh no acc -8.9 and TNAP inh hi DEA 0.3.
`CCNc1nc(SCCOc2ccc(Br)cc2)nc(N(C)C)n1` gave PMI activator 0.9, TNAP act hiacc 1, PMI act hi M6P 1, TNAP inh no acc -9.8 and TNAP inh hi DEA -4.8.
For CCn1c(SCC(=O)c2ccc(O)c(O)c2)nnc1-c1ccc(C)cc1 the results were PMI activator 0.6, TNAP act hiacc 0.9, PMI act hi M6P 0.9, TNAP inh no acc 52.7* and TNAP inh hi DEA 6.0.
Screening CC1=C(C(=O)Nc2ccccc2C)C2(CCCCC2)C(C(N)=O)C(=S)N1 (configuration not stated) returned PMI activator 1.5, TNAP act hiacc 1, PMI act hi M6P 2*, TNAP inh no acc -20.9 and TNAP inh hi DEA -0.6.
For CC1(C)CC(=O)c2c(nn(-c3ccccc3)c2-c2ccncc2)C1 the results were PMI activator 1, TNAP act hiacc 0.8, PMI act hi M6P 0.9, TNAP inh no acc -7.0 and TNAP inh hi DEA 16.4.
For Cc1cc(O)c(/C=N/Nc2cccc(Cl)c2)c(=O)o1 the results were PMI activator 1.5, TNAP act hiacc 1, PMI act hi M6P 2.5*, TNAP inh no acc -13.4 and TNAP inh hi DEA -2.5.
CC(C)N1CCc2c(sc(NC(=S)NC(=O)c3ccccc3)c2C#N)C1 was read as PMI activator 1.2, TNAP act hiacc 0.8, PMI act hi M6P 1.4, TNAP inh no acc 15.8 and TNAP inh hi DEA 19.5.
CCOC(=O)N1CCC(=NNS(=O)(=O)c2cccc([N+](=O)[O-])c2)CC1 was read as PMI activator 1.7, TNAP act hiacc 1.1, PMI act hi M6P 2.1*, TNAP inh no acc -9.7 and TNAP inh hi DEA -9.9.
OCCN1CCN(CCCc2c3c(cc4c2CCC4)CCC3)CC1 was read as PMI activator 1.3, TNAP act hiacc 1, PMI act hi M6P 1.3, TNAP inh no acc -1.6 and TNAP inh hi DEA 0.7.
O=C(O)Cc1nn(Cc2ccc(Cl)cc2)c(=O)c2ccccc12 was read as PMI activator 1, TNAP act hiacc 1, PMI act hi M6P 1, TNAP inh no acc -9.9 and TNAP inh hi DEA -4.2.
CN1CCC(NC(=S)Nc2cccc([N+](=O)[O-])c2)CC1 was read as PMI activator 1, TNAP act hiacc 1, PMI act hi M6P 1, TNAP inh no acc -4.0 and TNAP inh hi DEA 0.8.
C=CCn1c(SCC(=O)c2[nH]c(C)c(C(=O)OCC)c2C)nc2scc(-c3ccc(OC)c(OC)c3)c2c1=O was read as PMI activator 1, TNAP act hiacc 1, PMI act hi M6P 0.9, TNAP inh no acc -3.7 and TNAP inh hi DEA 1.9.
`COc1ccc(NC(=S)N2CCCCCC2)cc1OC` gave PMI activator 1, TNAP act hiacc 1, PMI act hi M6P 0.9, TNAP inh no acc -9.4 and TNAP inh hi DEA -2.1.
`Cc1ccc(Cc2ccc(C(=O)NNC(N)=S)o2)cc1` gave PMI activator 1, TNAP act hiacc 1, PMI act hi M6P 0.9, TNAP inh no acc -121.0 and TNAP inh hi DEA -1.4.
